# Results published in the array DNA melting data of Ke et al. (doi:10.1101/2024.01.08.574731).
# How the values were obtained:
# [1] = melting temperature; fluorescence melt of hairpins on a sequencing array, two-state fit, raised by 9.35 °C to match UV melts; conditions: sodium 0.088 M
# Procedure, shortened: (§1)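 Folding enthalpy and melting temperature were estimated with bootstrapped two-state fits and combined across four replicates by inverse-variance weighting, with fitted temperatures raised by 9.35 °C to match UV melts. The data were Cy3 fluorescence of library hairpins, with annealed Cy3 and quencher oligos, on a sequenced MiSeq flow cell in 50 mM Na-HEPES pH 8.0, 25 mM NaCl, imaged in 2.5 °C steps up to 60 °C and normalised to pre-quench Cy3 and control constructs.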
# [2] = folding enthalpy; higher = less favourable; fluorescence melt of hairpins on a sequencing array, two-state fit; conditions: sodium 0.088 M
# Procedure, shortened: as §1
Sequence,Tm [1] [°C],folding enthalpy [2] [kcal/mol]
GCTCCGCGAAAGCCCAGC (((..((....))..))),23.2,-5.26
GCTCCGCGAAAGCCGGGC ((.(.((....)).).)),50,-16.4
GCTCCGCGAAAGCGAAGC (((.(((....))).))),56.4,-29
GCTCCGCGAAAGCGACGC ((..(((....)))..)),42.6,-18.4
GCTCCGCGAAAGCGCTGC ((..(((....)))..)),37.4,-12.3
GCTCCGTCGAAAGACAGC (((..(((....)))))),32.4,-15
GCTCCTGGAAACAAGAGC ((((.((....)).)))),34.8,-27.9
GCTCCTGGAAACAGAAGC (((.(((....))).))),39.9,-28.5
GCTCCTGGAAACGGGAGC (((((.(....).))))),59.5,-41.1
GCTCGACGAAAGTCCAGC (((.(((....))).))),44.6,-24.1
GCTCGCCGAAAGGCAAGC (((.(((....))).))),54.7,-29.1
GCTCGCGAAAGCGAAAGC ((((((....)))..))),54.3,-14.4
GCTCGCGAAAGCGACAGC ((((((....)))..))),47.5,-10.7
GCTCGCGAAAGCGCAAGC ((((((....)))..))),48.5,-12.4
GCTCGCGAAAGCGCCAGC ((((((....)))..))),42.1,-8.57
GCTCGCGAAAGCGGGAGC ((((((....)))..))),55.1,-15.7
GCTCGCGAAAGCGTGAGC ((((((....)))..))),53.4,-18
GCTCGCGGAAACACGAGC (((((.(....).))))),55.2,-44.6
GCTCGGCGAAAGCCACGC ((..(((....)))..)),43.3,-11.5
GCTCGGCGAAAGCCCAGC (((.(((....))).))),44.2,-42.5
GCTCGGCGAAAGCCGCGC ((.((((....)))).)),65.1,-18.5
GCTCGGCGAAAGCTAAGC (((..((....))..))),44.4,-15.8
GCTCGGGGAAACCCGAAC (.(((((....))))).),45.9,-12.6

Sequence,Tm [1] [°C],folding enthalpy [2] [kcal/mol]
GCTCGGGGAAACCTGAGC ((((.((....)).)))),59.3,-35.1
GCTCGTCCGAAAGGAAGC (((..(((....)))))),36.6,-8.41
GCTCGTCGAAAGACTAGC (((.(((....))).))),49,-39
GCTCTACGAAAGTACAGC (((.(((....))).))),35.5,-21.5
GCTCTATCGAAAGATAGC (((..(((....)))))),30.2,-13.6
GCTCTCCGAAAGGAAAGC (((.(((....))).))),46.5,-28.4
GCTCTCCGAAAGGATAGC (((.(((....))).))),49.1,-34.7
GCTCTCGAAAGAGACAGC ((((((....)))..))),35.9,-17.8
GCTCTCGAAAGAGCCAGC ((((((....)))..))),37.5,-11.3
GCTCTCGAAAGAGTAGC ((((((....))).))),47.2,-27.8
GCTCTGCGAAAGCAACGC ((..(((....)))..)),31.8,-9.7
GCTCTGCGAAAGCACAGC (((.(((....))).))),38.6,-25.6
GCTCTGCGAAAGCACGGC ((..(((....)))..)),39.7,-14.6
GCTCTGCGAAAGCAGTGC ((.((((....)))).)),62,-16.7
GCTCTGCGAAAGCATCGC ((..(((....)))..)),35.4,-16.3
GCTCTGCGAAAGCCCAGC (((..((....))..))),30.5,-9.22
GCTCTGCGAAAGCCGCGC ((.(.((....)).).)),39.4,-15
GCTCTGCGAAAGCTGAGC ((((.((....)).)))),68.3,-41.2
GCTCTGGGAAACTGGAGC ((((..(....)..)))),45.9,-34.1
GCTCTTACGAAAGTAAGC (((..(((....)))))),34.7,-9.83
GCTGACCCGAAAGGGAGC (((..(((....)))))),41.8,-14.7
GCTGACCGAAAGGTGAGC (((.(((....))).))),55.4,-38.4
GCTGACGAAAGTCGAAGC ((((((....)))..))),48.5,-19.1

Sequence,Tm [1] [°C],folding enthalpy [2] [kcal/mol]
GCTGACGGAAACGTCAAC (.(((((....))))).),43.2,-14.3
GCTGAGCGAAAGCCAAGC (((..((....))..))),48.6,-18.8
GCTGAGCGAAAGCCCTGC ((.(.((....)).).)),42.5,-17.7
GCTGAGCGAAAGCGCCGC ((.(.((....)).).)),50.5,-15.2
GCTGAGCGAAAGCTAGC (((.(((....)))))),53,-26.3
GCTGAGCGAAAGCTAGGC ((..(((....)))..)),52.7,-20.3
GCTGATGGAAACATCAGC (((((((....))))))),67.6,-43.5
GCTGATGGAAACATTGGC ((..(((....)))..)),36,-31
GCTGCACCGAAAGGTAGC (((..(((....)))))),49.2,-13.4
GCTGCAGGAAACTACAGC ((((.((....)).)))),45.6,-33.9
GCTGCATCGAAAGATAGC (((..(((....)))))),35.6,-17
GCTGCCCGAAAGGGAGC (((.(((....)))))),57.1,-23
GCTGCCGAAAGGCGAGC ((((((....))).))),64.3,-18.6
GCTGCCGAAAGGCGGAGC ((((((....)))..))),51.3,-12.6
GCTGCCGAAAGGCTGAGC ((((((....)))..))),50.1,-16.2
GCTGCGCGAAAGCAAAGC (((..((....))..))),62,-30.6
GCTGCGCGAAAGCCGAGC (((..((....))..))),45,-17
GCTGCGCGAAAGCGAGC (((.(((....)))))),60.4,-14.3
GCTGCGCGAAAGCGATGC ((..(((....)))..)),58,-18.6
GCTGCGCGAAAGCGTGGC ((..(((....)))..)),65.9,-24.3
GCTGCGCGAAAGCTCTGC ((.(.((....)).).)),42.3,-18.2
GCTGCGCGAAAGCTGAGC (((..((....))..))),43.8,-13.2
GCTGCGGCGAAAGCCAGC (((..(((....)))))),57.4,-10.7

Sequence,Tm [1] [°C],folding enthalpy [2] [kcal/mol]
GCTGCGGGAAACCACAGC ((((.((....)).)))),52.7,-37.5
GCTGCGGGAAACCGTAGC (((.(((....))).))),58.5,-49.1
GCTGCTCGAAAGAGAAGC (((.(((....))).))),55.5,-37.6
GCTGCTGGAAACAACAGC ((((.((....)).)))),47.2,-32.8
GCTGGACGAAAGTCAGC (((.(((....)))))),56.1,-30.6
GCTGGAGGAAACCCCAGC (((((.(....).))))),52.8,-38.7
GCTGGAGGAAACTCCGGC ((.((((....)))).)),57.1,-40.4
GCTGGAGGAAACTTCAGC ((((.((....)).)))),50,-40.8
GCTGGATCGAAAGATAGC (((..(((....)))))),30.8,-21
GCTGGCCCGAAAGGGAGC (((..(((....)))))),44,-12.7
GCTGGCGAAAGCCAAGC ((((((....))).))),66.5,-20.2
GCTGGCGAAAGCCCTAGC ((((((....)))..))),40.9,-12
GCTGGCGAAAGCCTAGC ((((((....))).))),59.3,-19.4
GCTGGGCCGAAAGGCAGC (((..(((....)))))),48.5,-13.3
GCTGGGCGAAAGCACCGC ((.(.((....)).).)),52.7,-20.7
GCTGGGCGAAAGCCGGGC ((..(((....)))..)),55.6,-19.3
GCTGGGCGAAAGCCTTGC ((..(((....)))..)),53.2,-17.1
GCTGGTACGAAAGTAAGC (((..(((....)))))),34.2,-16.2
GCTGGTCGAAAGACAGC (((.(((....)))))),54.7,-27.3
GCTGGTGGAAACATCAGC ((((.((....)).)))),53.4,-39.5
GCTGGTGGAAACGCCAGC (((((.(....).))))),61.8,-52.9
